# Laboratory results from ChEMBL document CHEMBL1135725, “N-Aryl N'-hydroxyguanidines, a new class of NO-donors after selective oxidation by nitric oxide synthases: structure-activity relationship” (J Med Chem, 2002).
# B1: Nitric oxide synthase, inducible (Mus musculus), P29477 (protein)
# chain: MACPWKFLFKVKSYQSDLKEEKDINNNVKKTPCAVLSPTIQDDPKSHQNGSPQLLTGTAQNVPESLDKLHVTSTRPQYVRIKNWGSGEILHDTLHHKATSDFTCKSKSCLGSIMNPKSLTRGPRDKPTPLEELLPHAIEFINQYYGSFKEAKIEEHLARLEAVTKEIETTGTYQLTLDELIFATKMAWRNAPRCIGRIQWSNLQVFDARNCSTAQEMFQHICRHILYATNNGNIRSAITVFPQRSDGKHDFRLWNSQLIRYAGYQMPDGTIRGDAATLEFTQLCIDLGWKPRYGRFDVLPLVLQADGQDPEVFEIPPDLVLEVTMEHPKYEWFQELGLKWYALPAVANMLLEVGGLEFPACPFNGWYMGTEIGVRDFCDTQRYNILEEVGRRMGLETHTLASLWKDRAVTEINVAVLHSFQKQNVTIMDHHTASESFMKHMQNEYRARGGCPADWIWLVPPVSGSITPVFHQEMLNYVLSPFYYYQIEPWKTHIWQNEKLRPRRREIRFRVLVKVVFFASMLMRKVMASRVRATVLFATETGKSEALARDLATLFSYAFNTKVVCMDQYKASTLEEEQLLLVVTSTFGNGDCPSNGQTLKKSLFMLRELNHTFRYAVFGLGSSMYPQFCAFAHDIDQKLSHLGASQLAPTGEGDELSGQEDAFRSWAVQTFRAACETFDVRSKHHIQIPKRFTSNATWEPQQYRLIQSPEPLDLNRALSSIHAKNVFTMRLKSQQNLQSEKSSRTTLLVQLTFEGSRGPSYLPGEHLGIFPGNQTALVQGILERVVDCPTPHQTVCLEVLDESGSYWVKDKRLPPCSLSQALTYFLDITTPPTQLQLHKLARFATDETDRQRLEALCQPSEYNDWKFSNNPTFLEVLEEFPSLHVPAAFLLSQLPILKPRYYSISSSQDHTPSEVHLTVAVVTYRTRDGQGPLHHGVCSTWIRNLKPQDPVPCFVRSVSGFQLPEDPSQPCILIGPGTGIAPFRSFWQQRLHDSQHKGLKGGRMSLVFGCRHPEEDHLYQEEMQEMVRKRVLFQVHTGYSRLPGKPKVYVQDILQKQLANEVLSVLHGEQGHLYICGDVRMARDVATTLKKLVATKLNLSEEQVEDYFFQLKSQKRYHEDIFGAVFSYGAKKGSALEEPKATRL
# How the values were obtained:
# Assay type in all cases: functional
# Conditions in all cases: Mus musculus
# [1] = substrate: N/C(=N/c1ccc(O)cc1)NO; experiment: (§1) Kinetic constant for NO formation during oxidation by NADPH and molecular Oxygen with NOS II
# Method in brief: (§2)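 Recombinant NOS II (E. coli-expressed, purified) assayed at 37 °C in 50 mM HEPES pH 7.4 with 1 mM NADPH, 100 μM BH4, 5 mM DTT, SOD and catalase (100 U/mL each), and 12-15 μM oxyhemoglobin. Substrate was varied from 5 μM to 2.5 mM. Enzyme level was set to keep oxyhemoglobin conversion below 30%. Kinetic constants come from the initial methemoglobin formation rate at 401 nm; three to four experiments.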
# [2] = substrate: Cc1ccc(NC(=N)NO)cc1; experiment: as §1; method in brief: as §2
# [3] = substrate: N=C(NO)Nc1ccccc1; experiment: as §1; method in brief: as §2
# [4] = substrate: N/C(=N/c1ccsc1)NO; experiment: as §1; method in brief: as §2
# [5] = substrate: COc1ccc(NC(=N)NO)cc1; experiment: as §1; method in brief: as §2
# [6] = substrate: N/C(=N/c1ccc(F)cc1)NO; experiment: as §1; method in brief: as §2
protein,measurement,setting,value
B1,Km,[1],425 µM
same,Km,[2],1100 µM
same,Km,[3],270 µM
same,Km,[4],25 µM
same,Km,[5],2600 µM
same,Km,[6],300 µM
